Data on four compounds can be found in ChEMBL document CHEMBL1124479, “N-[(arylmethoxy)phenyl] and N-[(arylmethoxy)naphthyl] sulfonamides: potent orally active leukotriene D4 antagonists of novel structure” (J Med Chem, 1989).

For orientation: IC50 means the midpoint of a concentration-inhibition curve. One may read the Inhibition as the share of the control response that was lost under treatment. A lower Inhibition goes with little suppression. As a reminder, the inhibition in vivo is the share of the control response that was lost under treatment. The low end stands for little suppression, the high end for strong suppression. One may read the pKB as the KB on a negative log10 scale, so that one unit is a factor of ten. The term inhibition denotes the share of the control response that was lost under treatment. One may read the Kd as the free concentration of one partner at which half of the binding sites on the other are occupied at equilibrium, for simple one-to-one binding.

Active and inactive are the calls of the source. No cut-off for these calls is given here.

Data set [1] deals with T1, Polyunsaturated fatty acid 5-lipoxygenase (Rattus norvegicus, UniProt P12527).
T1 sequence (P12527 whole entry): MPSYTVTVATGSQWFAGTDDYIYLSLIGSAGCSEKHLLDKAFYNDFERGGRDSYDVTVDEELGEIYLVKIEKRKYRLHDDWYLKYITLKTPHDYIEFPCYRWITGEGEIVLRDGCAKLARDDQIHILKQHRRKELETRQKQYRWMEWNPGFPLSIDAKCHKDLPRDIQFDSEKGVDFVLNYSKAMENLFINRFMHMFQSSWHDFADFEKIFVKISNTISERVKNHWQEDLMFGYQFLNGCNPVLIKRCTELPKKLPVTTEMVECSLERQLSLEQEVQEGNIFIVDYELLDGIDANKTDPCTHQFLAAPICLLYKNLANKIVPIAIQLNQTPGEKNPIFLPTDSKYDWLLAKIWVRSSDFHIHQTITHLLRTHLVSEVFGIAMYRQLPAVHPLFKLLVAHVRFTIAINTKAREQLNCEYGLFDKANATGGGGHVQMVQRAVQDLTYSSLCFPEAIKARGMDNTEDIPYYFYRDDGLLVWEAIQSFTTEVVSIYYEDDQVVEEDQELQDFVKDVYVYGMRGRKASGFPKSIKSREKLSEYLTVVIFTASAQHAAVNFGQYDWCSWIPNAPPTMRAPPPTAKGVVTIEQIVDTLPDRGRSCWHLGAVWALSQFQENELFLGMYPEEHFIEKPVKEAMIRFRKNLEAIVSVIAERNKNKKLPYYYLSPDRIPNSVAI
Description: Inhibitory concentration to inhibit 5-lipoxygenase in the rat. The method, boiled down:
(§1)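 Rat PMN assay, measuring 5-lipoxygenase and cyclooxygenase activity. IC50 values are in μM.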

Data set [2] has as its system Mus musculus. Description: Percent inhibition of TPA-induced inflammation at 1 mg/ear in the mouse ear edema. The data set is classed as functional.
The test system of data set [3] is Cavia porcellus. Description: Inhibition of ovalbumin-induced bronchoconstriction when compound was administered perorally at a dose of 50 mg/kg in guinea pig. The note with it: route oral. Type of data set: functional. The method, boiled down: (§2)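 Single-dose screen in guinea pigs, with n animals per group. Significance versus control used a two-tailed Student's t test (p < 0.05), or one-way ANOVA with contrasts based on each treatment's difference from its own control mean.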

Data set [4] has as its system Cavia porcellus. Description: Inhibitory dose of the intragastrically administered compound (120 min before giving agonist) that produced a 50% inhibition of leukotriene D4 induced bronchoconstriction in guinea pigs. Type of data set: functional. The note with it: po, read-out: ID50 (the source's name). The method, boiled down: (§3)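 Guinea pigs, awake, dosed intragastrically 120 min before agonist challenge (95 min before anesthetic). The LTD4 challenge was given intravenously; ovalbumin served as antigen. ID50 is the dose giving 50% inhibition of LTD4- or ovalbumin-induced bronchoconstriction.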

For data set [5], the system named is Rattus norvegicus. Description: Percent inhibition of compound (50 mg/kg) in the rat carrageenan paw edema assay. Type of data set: functional. The method, boiled down: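 Rat carrageenan paw edema, with compound given intragastrically. Read-out is percent inhibition of edema.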
The subject of data set [6] is Cavia porcellus. Description: Inhibitory dose of intraduodenally administered compound (10 min before giving agonist) that produced a 50% inhibition of leukotriene D4 induced bronchoconstriction in guinea pig. The data set is classed as functional. The note with it: intraduodenal, read-out: ID50 (the source's name). In outline:
(§4)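 Guinea pigs, intraduodenal dosing, with LTD4 or ovalbumin challenge. ID50 is the dose of antagonist giving 50% inhibition of the induced bronchoconstriction.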

For a further data set, the target named is T2, Cyclooxygenase (Rattus norvegicus, UniProt P35355+Q63921).
T2 sequence (P35355 whole entry): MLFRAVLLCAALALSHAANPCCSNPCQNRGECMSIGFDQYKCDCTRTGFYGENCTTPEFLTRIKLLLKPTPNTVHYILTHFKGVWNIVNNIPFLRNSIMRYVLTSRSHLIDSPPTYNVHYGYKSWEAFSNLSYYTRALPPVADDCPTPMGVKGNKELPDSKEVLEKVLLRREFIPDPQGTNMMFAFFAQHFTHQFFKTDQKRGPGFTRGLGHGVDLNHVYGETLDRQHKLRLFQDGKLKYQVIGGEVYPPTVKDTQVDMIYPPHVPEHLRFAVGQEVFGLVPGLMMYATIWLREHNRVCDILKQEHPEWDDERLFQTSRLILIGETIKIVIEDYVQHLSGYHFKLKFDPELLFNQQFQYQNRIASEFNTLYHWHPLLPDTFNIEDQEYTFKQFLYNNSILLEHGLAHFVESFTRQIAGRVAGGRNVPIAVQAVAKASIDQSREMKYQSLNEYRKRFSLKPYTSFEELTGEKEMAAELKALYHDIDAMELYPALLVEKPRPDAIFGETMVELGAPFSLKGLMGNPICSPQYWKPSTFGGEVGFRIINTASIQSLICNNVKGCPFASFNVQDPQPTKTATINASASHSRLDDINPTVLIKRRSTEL
T2 sequence (Q63921 whole entry): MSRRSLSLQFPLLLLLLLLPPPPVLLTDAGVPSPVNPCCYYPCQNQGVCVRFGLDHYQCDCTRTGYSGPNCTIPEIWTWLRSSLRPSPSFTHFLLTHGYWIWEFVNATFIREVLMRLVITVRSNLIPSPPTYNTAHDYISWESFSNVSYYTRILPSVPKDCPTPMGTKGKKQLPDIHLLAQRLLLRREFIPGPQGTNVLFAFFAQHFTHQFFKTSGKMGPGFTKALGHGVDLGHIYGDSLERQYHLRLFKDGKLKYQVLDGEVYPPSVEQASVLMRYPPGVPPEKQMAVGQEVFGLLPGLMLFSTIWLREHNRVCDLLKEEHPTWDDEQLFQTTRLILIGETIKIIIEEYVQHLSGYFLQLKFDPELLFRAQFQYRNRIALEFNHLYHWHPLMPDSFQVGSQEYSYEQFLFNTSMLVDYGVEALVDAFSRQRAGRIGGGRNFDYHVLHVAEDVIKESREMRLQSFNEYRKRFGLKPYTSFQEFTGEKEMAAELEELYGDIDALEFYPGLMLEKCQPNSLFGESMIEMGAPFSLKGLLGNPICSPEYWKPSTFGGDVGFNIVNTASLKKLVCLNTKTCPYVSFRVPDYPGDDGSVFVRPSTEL
Description: Inhibitory concentration to inhibit Prostaglandin G/H synthase in the rat. The data set is classed as protein assay. The method, boiled down: as §1

Data set [7] relates to Cavia porcellus. Description: Inhibitory dose of the intragastrically administered compound (120 min before giving agonist) that produced a 50% inhibition of ovalbumin induced bronchoconstriction in guinea pigs. The data set is classed as functional. Conditions: po, read-out: ID50 (the source's name). The method, boiled down: as §3
Data set [8] has as its system Cavia porcellus. Description: Inhibitory dose of the intraduodenally administered compound (10 min before giving agonist)that produced a 50% inhibition of ovalbumin induced bronchoconstriction in guinea pigs. The data set is classed as functional. Conditions: intraduodenal, read-out: ID50 (the source's name). The method, boiled down: as §4
In data set [9] the test system is Cavia porcellus. Description: Inhibition of ovalbumin-induced bronchoconstriction when compound was administered intraduodenally at a dose of 50 mg/kg in guinea pig. Conditions: route intraduodenal. Type of data set: functional. In outline:
as §2

Data set [10] deals with Cavia porcellus. Description: Relative inhibitor potency of the intragastrically administered compound with Wy-48,252 against ovalbumin induced bronchoconstriction in guinea pigs. Type of data set: functional. The method, boiled down: (§5)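 Intragastric dosing of awake guinea pigs 120 min before agonist (95 min before anesthetic), with LTD4 or ovalbumin challenge.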
Data set [11] is described as follows: Disassociation constant was determined. The data set is classed as ADME. The method, boiled down: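 Isolated guinea pig trachea, pretreated with indomethacin and L-cysteine, contracted with LTD4. Antagonism was expressed as a pKB value.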
Data set [12] relates to Cavia porcellus. Description: Relative inhibitor potency of the intraduodenally administered compound with Wy-48,252 against lovalbumininduced bronchoconstriction in guinea pigs. Type of data set: functional.
Data set [13] concerns Cavia porcellus. Description: Inhibition of Leukotriene D4 induced bronchoconstriction in guinea pig by 50 mg/kg i.d. Conditions: at 50 mg/kg.
Data set [14] has as its system Cavia porcellus. Description: Relative inhibitor potency of the intraduodenally administered compound with Wy-48,252 against leukotrien D4 induced bronchoconstriction in guinea pigs. The data set is classed as functional.
In data set [15] the test system is Cavia porcellus. Description: Relative inhibitor potency of the intragastrically administered compound with Wy-48,252 against leukotriene D4 induced bronchoconstriction in guinea pigs. Type of data set: functional. The method, boiled down:
as §5

In data set [16] the test system is Cavia porcellus. Description: Inhibitory dose of the intraduodenally administered compound (10 min before giving agonist) that produced a 50% inhibition of leukotriene D4 induced bronchoconstriction in guinea pigs. The data set is classed as functional. The note with it: intraduodenal, read-out: ID50 (the source's name). In outline: as §4
For data set [17], the system named is Cavia porcellus. Description: Relative inhibitor potency of the intraduodenally administered compound with Wy-48,252 against ovalbumin induced bronchoconstriction in guinea pigs. Type of data set: functional.
In data set [18] the test system is Cavia porcellus. Description: Inhibitory dose of the intraduodenally administered compound (10 min before giving agonist) that produced a 50% inhibition of ovalbumin induced bronchoconstriction in guinea pigs. The data set is classed as functional. Conditions: intraduodenal, read-out: ID50 (the source's name). In outline:
as §4

In data set [19] the test system is Cavia porcellus. Description: Inhibition of ovalbumin-induced bronchoconstriction when compound was administered perorally at a dose of 25 mg/kg in guinea pig. Conditions: route oral. Type of data set: functional. The method, boiled down: as §2
Data set [20] relates to Cavia porcellus. Description: Inhibition of ovalbumin-induced bronchoconstriction when compound was administered intraduodenally at a dose of 25 mg/kg in guinea pig. The data set is classed as functional. The note with it: route intraduodenal. The method, boiled down:
as §2

Data set [21] concerns Cavia porcellus. Description: Inhibition of Leukotriene D4 induced bronchoconstriction when compound was administered perorally at a dose of 25 mg/kg in guinea pig. Type of data set: functional. Conditions: route oral. The method, boiled down:
as §2

Data set [22] concerns Mus musculus. Description: Compound was administered intragastrically and tested in a mouse ear edema assay; Inactive. The data set is classed as functional, organism-based.
Data set [23] has as its system Rattus norvegicus. Description: Compound at 100 mg/kg was administered intragastrically and tested in a rat carrageenan paw edema assay. Type of data set: functional. The note with it: po, route intragastric. Background: Carrageenan injected into the paw causes an acute inflammation.
For data set [24], the system named is Cavia porcellus. Description: Inhibition of ovalbumin-induced bronchoconstriction when compound was administered intraduodenally at a dose of 10 mg/kg in guinea pig. Type of data set: functional. Conditions: route intraduodenal. The method, boiled down: as §2
A short description of data set [25]: Binding studies using tritium-labelled leukotriene D4. Set-up: species or system Cavia porcellus.
Data set [26] can be described thus: Dissociation constant was determined. Type of data set: physicochemical. In outline: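 Isolated guinea pig trachea pretreated with indomethacin and L-cysteine, then contracted with LTD4. Antagonism of the LTD4-induced contraction was expressed as a pKB value.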
The species entered for data set [27] is Cavia porcellus. Description: Activity against leukotriene C4-induced contraction of guinea pig trachea, in the presence of glutathione.

Take `O=S(=O)(Nc1ccc2ccc(OCc3ccc4ccccc4n3)cc2c1)C(F)(F)F`: the IC50 in [1] is 230 nM; on Cyclooxygenase, 11900 nM. Moreover, the Inhibition is listed as 34% in the data set with Mus musculus [2] and 63% with Rattus norvegicus [5]. The inhibition in vivo at 50 mg/kg worked out at 83% in the data set on Cavia porcellus [3] and 86% in the data set with Cavia porcellus [9]. Moreover, the ED50 in the data set on Cavia porcellus [4] is 0.25 mg/kg; in the data set on Cavia porcellus [6], 1.4 mg/kg; with Cavia porcellus [7] it was 6.1 mg/kg; in the data set with Cavia porcellus [8] it was 0.46 mg/kg. Besides, the Relative inhibitor potency in the data set with Cavia porcellus [10] turned out to be 6; in the data set with Cavia porcellus [12], 41; in the data set with Cavia porcellus [14] it was 4; in the data set with Cavia porcellus [15] it was 128. Also, the pKB in [11] is 7.04. Also, the inhibition in the data set with Cavia porcellus [13] is 99%.

For the compound `CCCc1c(OCCCCc2nnn[nH]2)ccc(C(C)=O)c1O` [TOMELUKAST], the ED50 came to 32 mg/kg in the data set with Cavia porcellus [4], 6 mg/kg with Cavia porcellus [16], 38 mg/kg with Cavia porcellus [7] and 19 mg/kg with Cavia porcellus [18]. The Relative inhibitor potency in the data set with Cavia porcellus [17], with Cavia porcellus [10], in the data set with Cavia porcellus [14] and in the data set on Cavia porcellus [15] was 1 in each case.

Take `O=S(=O)(Nc1cccc(OCc2ncc3ccccc3n2)c1)C(F)(F)F`: the results for the inhibition in vivo at 25 mg/kg in the data set with Cavia porcellus [19], with Cavia porcellus [20] and with Cavia porcellus [21] were 23%, 78% and 97%, respectively.

In the case of `O=S(=O)(Nc1cccc(OCc2ccc3ccccc3n2)c1)C(F)(F)F` [RITOLUKAST], the half-maximal inhibitory concentration (IC50) in data set [1] was found to be 4600 nM; against Cyclooxygenase it was 3300 nM. In addition, the figures for the inhibition in vivo at 25 mg/kg with Cavia porcellus [19] and in the data set with Cavia porcellus [21] were 69% and 100%, respectively. Besides, the ED50 came out at 0.1 mg/kg with Cavia porcellus [4], 0.3 mg/kg in the data set on Cavia porcellus [16], 0.6 mg/kg in the data set with Cavia porcellus [7] and 3 mg/kg with Cavia porcellus [18]. For the same compound, in the data set on Mus musculus [22], the inhibition result is “inactive”. The same compound yielded an inhibition in vivo at 100 mg/kg in the data set on Rattus norvegicus [23] of 20%. The inhibition in vivo at 10 mg/kg with Cavia porcellus [24] stood at 73%. The Kd in [25] is 35 nM. This compound also returned a pKB in [26] of 7.7. In addition, the Dose in the data set filed under Cavia porcellus [27] turned out to be 30 µM.
